Assay outcomes as filed in PubChem BioAssay.
Shown are actives, neighbours in structure and some others; about 2.2% of the full set was active somewhere.
CAL PDZ FP-1: inhibitors of human CAL PDZ peptide binding | Q9HD26 | purified CAL PDZ, TMR-peptide fluorescence polarization, 1 h | inhibition, % at 20 µM | 0.02% of 330,000 active;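 active = highest replicate inhibition of at least 40%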;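 also: plate controls were DMSO neutral control wells for no effect and unlabeled competitor peptide control wells for full effect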
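Control set: unlabelled peptide and DMSO controls / Material: purified CerCALP PDZ construct / Timing: 1 h incubation at room temperature before polarization reading / Doses: 20 µM, one dose / Detection: fluorescence polarization (mP)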
dFosB activator: activators of mouse delta FosB homodimer; P13346; purified delta FosB, TAMRA-CDK5 oligo fluorescence polarization; percent of positive-control signal above neutral wells; activation, % at 25 µM; 0.99% of 340,000 active; AID 493131;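 active = mean activation above about 17%, with every replicate also reaching it, limit read from the data, passing the limit was not always enough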
Dyrk1A ADPGlo: Dyrk1A (rat) kinase inhibition. Q63470. inhibition, % at 12.5 µM. AID 504441. 0.43% of 310,000 active. ADP-Glo luminescence, NFATc1 peptide; in the data active = inhibition above about 50%;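 also: plate controls were vehicle with enzyme for no effect and no enzyme for full effect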
CAL PDZ FP-2: inhibitors of human CAL PDZ peptide binding. 0.92% of 300,000 active. inhibition, % at 24.9 µM. AID 602252. purified CAL PDZ, TMR-peptide fluorescence polarization, 1 h;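 active = mean inhibition of at least 30% with at least half of replicates also reaching 30%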;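 also: 0% = DMSO neutral control and 100% = excess unlabeled competitor peptide PRC23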
Rtt109 HAT inh: C. albicans Rtt109 histone acetyltransferase inhibition. purified Rtt109/Vps75, ThioGlo CoA-SH fluorescence, 4 h. inhibition, % at 34.9 µM. Q5AAJ8. 0.16% of 330,000 active. AID 540336;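 active = inhibition of at least 50% in every replicate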
CDK5 inh: CDK5/p35 (human) kinase inhibition; Q00535+Q15078; Recombinant CDK5/p35, ADP-Glo luminescence, 60 min; inhibition, % at 10 µM; 0.01% of 330,000 active;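 active = highest replicate inhibition of at least 50% and at least 75% of replicates reaching 50%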;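 also: plate controls were DMSO neutral control for no effect and GW8510 at 10 µM for full effect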
Target sequence (Q00535 whole entry, looked up): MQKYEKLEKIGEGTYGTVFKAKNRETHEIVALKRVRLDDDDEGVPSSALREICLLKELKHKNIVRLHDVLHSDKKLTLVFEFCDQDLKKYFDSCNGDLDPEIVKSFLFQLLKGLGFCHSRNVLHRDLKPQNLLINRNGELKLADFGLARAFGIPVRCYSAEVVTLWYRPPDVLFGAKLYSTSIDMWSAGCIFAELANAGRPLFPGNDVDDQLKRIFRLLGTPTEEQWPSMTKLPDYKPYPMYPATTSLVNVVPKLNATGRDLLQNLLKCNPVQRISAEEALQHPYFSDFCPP
Target sequence (Q15078 whole entry, looked up): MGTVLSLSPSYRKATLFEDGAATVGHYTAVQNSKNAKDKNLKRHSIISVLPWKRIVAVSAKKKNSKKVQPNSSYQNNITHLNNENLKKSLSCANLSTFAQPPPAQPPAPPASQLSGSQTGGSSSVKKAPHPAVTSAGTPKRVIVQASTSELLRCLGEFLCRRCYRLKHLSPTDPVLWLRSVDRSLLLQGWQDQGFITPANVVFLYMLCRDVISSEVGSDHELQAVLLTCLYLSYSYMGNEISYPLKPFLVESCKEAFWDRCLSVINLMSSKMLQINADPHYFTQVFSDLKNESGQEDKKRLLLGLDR
* hit, by the source's call; ? = inconclusive; . = no result shown.

SMILES	CAL PDZ FP-1	dFosB activator	Dyrk1A ADPGlo	CAL PDZ FP-2	Rtt109 HAT inh	CDK5 inh
Cc1oc(-c2ccccc2)nc1C(=O)OCC(=O)NC(=O)NCC(C)C	0	-11	6	37*	-2	-1
c1ccc(-c2nccc(-c3ccc(-n4cnc5ccccc54)cc3)n2)cc1	-2	130*	-1	-4	5	4
Cc1cccc(CCNC(=O)C2CCCN(S(=O)(=O)c3cccc4nsnc34)C2)c1 (stereo not given)	-1	-4	5	0	4	-1
Cn1ncc(Br)c1C(=O)N/N=C/c1cccc(OC2CSC2)c1	-1	-7	-3	-5	0	-1
CCOC(=O)c1c(C)oc2c(CC(=O)c3ccccc3)c(Cl)c(O)c(O)c12	-2	-2	-5	0	58*	1
COc1ccc(-c2cn3cc([N+](=O)[O-])ccc3n2)cc1OC	0	-12	4	60*	6	0
CCC(C)c1ccc(N(CC(=O)NC(C)(C)C)C(=O)CNC(=O)c2cccs2)cc1 (stereo not given)	-1	-18	8	32*	1	1
Cc1[nH]nc(NCCO)c1[N+](=O)[O-]	5	-5	3	31*	3	0
CCN(CC)CC(=O)NCC1(c2ccccc2)CCOCC1	-2	-2	4	70*	2	-1
CCOc1ccc(/C=N/NC(=O)c2ccc(Cn3cc([N+](=O)[O-])cn3)o2)cc1	.	10	1	1	-6	2
Cc1sc2nc(SCC(=O)c3cc(C)n(CC4CCCO4)c3C)n(C(C)C)c(=O)c2c1C (stereo not given)	0	-6	3	-2	.	-1
COc1ccc(C2=Nc3cccc4cccc(c34)N2)cc1	1	55*	-4	-5	7	1
O=S(=O)(c1ccccc1F)N1CCN(c2nc(-c3cccnc3)nc3ccccc23)CC1	-1	-7	.	15	-7	0
CCOc1ccccc1NC(=O)C(=O)N/N=C/c1cc(Br)ccc1O	0	5	2	67*	-11	-1
COc1ccc(/C=C/C(=O)NC(=S)Nc2ccc(S(=O)(=O)N=C(N)N)cc2)cc1OC	-1	63*	3	-3	18	1
Cc1cccc(Cn2nnc3ccccc32)c1O	0	-12	0	-3	-5	-2
COC(=O)c1ccccc1SCC(=O)Nc1ccc(N2CCOCC2)cc1	-2	3	-3	64*	-7	-1
CC(=O)c1ccc(NC(=S)NC(=O)/C=C/c2ccc(F)cc2)cc1	0	3	-1	-6	4	0
O=S(=O)(Nc1ccc(-c2nnc(SCc3ccc(Cl)cc3)o2)cc1)c1ccccc1	-3	2	-5	0	57*	-1
CC(=O)Nc1ccc(NC(=O)CSc2nnnn2-c2ccc3c(c2)OCCO3)cc1	-3	87*	-7	2	-2	-1
Oc1ccc(Br)cc1-c1cc(-c2ccccc2)n[nH]1	-3	9	1	-3	4	0
COc1ccc(NC(=O)CSc2nnc(-c3ccccc3)n2N)cc1	-4	4	-8	1	59*	1
CCS(=O)(=O)N1CCC(C(=O)NCc2ccc3c(c2)OCO3)CC1	-3	-10	-8	-3	-5	0
CCCC(=O)NC1CCCc2c1cnn2-c1ccc(C)c(C)c1 (stereo not given)	0	-3	4	-2	3	0
CC(C)NC(=O)N(C)C[C@@H]1Oc2ccc(NC(=O)CCN3CCOCC3)cc2CC(=O)N([C@@H](C)CO)C[C@@H]1C	-1	-9	-3	-2	-1	2
SMILES	CAL PDZ FP-1	dFosB activator	Dyrk1A ADPGlo	CAL PDZ FP-2	Rtt109 HAT inh	CDK5 inh
Cc1ccc(C(=O)N(CCc2ccccc2)Cc2ccccc2)cc1S(=O)(=O)N1CCCCC1	-1	-2	9	-3	-5	-3
CCN1C(=O)CS/C1=N\S(=O)(=O)c1ccc(Cl)cc1	64*	-3	.	-2	9	-1
COc1ccc(/C=N/NC(=O)c2cccnc2)cc1	-1	-2	0	-2	1	-2
COc1ccc(C2=Nn3c(nnc3-c3ccncc3)SC2)cc1OC	-2	88*	28	.	-2	2
COC(=O)C(NC(=O)c1ccco1)(Nc1nc(C2CC2)cs1)C(F)(F)F (stereo not given)	-2	-2	0	37*	-7	0
CN(C)CCCN(C(=O)c1ccc(S(=O)(=O)N(C)Cc2ccccc2)cc1)c1nc2cc3c(cc2s1)OCO3	-1	?	-9	42*	?	-1
O=S(=O)(CC(O)CS(=O)(=O)c1ccc(Cl)cc1)c1ccccc1 (stereo not given)	0	4	-3	42*	2	-1
O=C(CSc1ccccc1)Nc1ccccc1N1CCOCC1	.	-5	14	-2	5	0
CCC(=O)C1CCCN(C(=O)c2ccc(OC)c(OC3CCN(C(C)=O)CC3)c2)C1 (stereo not given)	-1	-1	6	0	-8	-1
Cc1ccc(C(=O)CCC(=O)NC2CCCC(C)C2C)cc1 (stereo not given)	-2	-7	.	90*	-8	-2
COc1ccc(C2c3[nH]c4ccccc4c3C[C@H]3C(=O)N(C4CCN(Cc5ccccc5)CC4)CC(=O)N23)c(OC)c1 (stereo not given in full)	1	21*	2	6	5	0
CCN(C(=O)COC(=O)c1c(-c2ccccc2)noc1C)c1c(N)n(Cc2ccccc2)c(=O)[nH]c1=O	-3	-9	-8	-2	4	1
CCCC(=O)Nc1ccc(C(=O)COC(=O)c2cc(C)oc2C)cc1	-1	1	0	-3	-5	1
CC1=NC(C)(C)Cc2c(C)cccc21	0	4	-2	-4	1	3
CC(=O)c1cn(CC(=O)NCc2ccc3c(c2)OCO3)c2ccccc12	0	15	-6	4	-3	-2
CC(C)c1ccc2c(c1)C1Cc3ccccc3C1N2 (stereo not given)	-1	-6	-5	-3	.	-1
COc1ccc(OCc2nc(N)nc(Nc3ccccc3)n2)cc1	-1	-8	-1	-4	7	.
COc1cccc(-c2sc3cc(OC)c(OC)cc3c2-c2ccc(OCCN3CCCCC3)cc2)c1	1	34*	1	-4	2	0
CN(Cc1ccccc1)S(=O)(=O)c1ccc(N2CCOCC2)nc1	1	4	1	73*	1	-1
Cc1csc(NC(=O)CN2C(=O)COc3ccc(Cl)cc32)n1	-3	29*	5	-1	-3	-1
